Results: publication PMC4987129 (Leukemia, 2015)

How the values were obtained:
cancer cell lines = assay: Anti-proliferation, comparison of BMX-IN-1 with QL-X-138; type: cell-based; conditions: Supplemental Table 3
REC-1 = assay: Anti-proliferation assay; type: cell-based; conditions: REC-1, MCL; 72 hours
MEC-2 = assay: Anti-proliferation assay; type: cell-based; conditions: MEC-2, CLL; 72 hours
MEC-1 = assay: Anti-proliferation assay; type: cell-based; conditions: MEC-1, CLL; 72 hours
HEL = assay: Anti-proliferation assay; type: cell-based
Hs 505.T = assay: Anti-proliferation assay; type: cell-based; conditions: CLL, 72 hours
TMD8 = assay: Anti-proliferation assay; type: cell-based
HCT-116 = assay: Anti-proliferation assay; type: cell-based
K562 = assay: Anti-proliferation assay; type: cell-based
U2932 = assay: Anti-proliferation assay; type: cell-based
NALM6 = assay: Anti-proliferation assay; type: cell-based, human; conditions: NALM6, ALL; 72 hours
Ramos = assay: Anti-proliferation assay; type: cell-based; conditions: B-lymphoma, 72 hours
NB4 = assay: Anti-proliferation assay; type: cell-based, human; conditions: NB4, AML; 72 hours
OCI-AML3 = assay: Anti-proliferation assay; type: cell-based, human
RV-1 = assay: Anti-proliferation assay; type: cell-based
Outline: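 RV-1 cells grown in DMEM with 10% FBS and 1% penicillin-streptomycin, seeded at 2500–3000/well for 12 h, then exposed to test compound at various concentrations for 72 h. Viability read by CellTiter-Glo luminescence and normalized to DMSO controls. Values are the mean of three independent measurements, with standard error <20%, and GI50 was derived by curve fitting.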

U937 = assay: Anti-proliferation assay; type: cell-based; conditions: U937, AML; 72 hours
SKM-1 = assay: Anti-proliferation assay; type: cell-based, human; conditions: SKM-1, AML; 72 hours
HeLa = assay: Anti-proliferation assay; type: cell-based
NOMO-1 = assay: Anti-proliferation assay; type: cell-based, human
Ramos cells = assay: Signaling pathway effect examination; type: cell-based
Outline: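 Ramos cells in RPMI with 10% FBS were treated with serially diluted test compound for 4 h. Cells were then harvested and lysed, and phosphorylation in the lysates was assessed by western blotting.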

DU-145 = assay: Anti-proliferation assay; type: cell-based
mTOR = conditions: read-out: IC50, mTOR; biochemical; cited from earlier work
BTK = BTK (Homo sapiens, UniProt Q06187); conditions: cited from earlier work
Sequence of BTK (Q06187 whole entry): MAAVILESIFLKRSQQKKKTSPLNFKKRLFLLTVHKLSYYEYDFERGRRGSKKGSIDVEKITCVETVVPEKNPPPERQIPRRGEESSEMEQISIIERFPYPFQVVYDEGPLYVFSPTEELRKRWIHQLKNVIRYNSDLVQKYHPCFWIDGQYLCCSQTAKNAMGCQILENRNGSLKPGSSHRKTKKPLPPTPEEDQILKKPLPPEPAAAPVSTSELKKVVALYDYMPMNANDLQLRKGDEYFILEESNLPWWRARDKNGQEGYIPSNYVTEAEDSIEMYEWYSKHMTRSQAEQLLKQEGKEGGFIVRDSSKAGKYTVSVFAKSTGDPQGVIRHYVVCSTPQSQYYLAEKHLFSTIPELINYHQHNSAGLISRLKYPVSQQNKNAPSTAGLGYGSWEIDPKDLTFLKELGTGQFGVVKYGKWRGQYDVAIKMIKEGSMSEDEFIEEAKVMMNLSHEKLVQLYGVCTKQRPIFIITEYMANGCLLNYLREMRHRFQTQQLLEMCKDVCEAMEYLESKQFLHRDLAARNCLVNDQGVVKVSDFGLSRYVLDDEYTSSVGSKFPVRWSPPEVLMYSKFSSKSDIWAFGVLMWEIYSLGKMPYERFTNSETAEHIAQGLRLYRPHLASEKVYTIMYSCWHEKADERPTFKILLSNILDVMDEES

MNK1 = MNK1 (Homo sapiens, UniProt Q9BUB5); conditions: cited from earlier work
Sequence of MNK1 (Q9BUB5 1-424 isoform Q9BUB5-2): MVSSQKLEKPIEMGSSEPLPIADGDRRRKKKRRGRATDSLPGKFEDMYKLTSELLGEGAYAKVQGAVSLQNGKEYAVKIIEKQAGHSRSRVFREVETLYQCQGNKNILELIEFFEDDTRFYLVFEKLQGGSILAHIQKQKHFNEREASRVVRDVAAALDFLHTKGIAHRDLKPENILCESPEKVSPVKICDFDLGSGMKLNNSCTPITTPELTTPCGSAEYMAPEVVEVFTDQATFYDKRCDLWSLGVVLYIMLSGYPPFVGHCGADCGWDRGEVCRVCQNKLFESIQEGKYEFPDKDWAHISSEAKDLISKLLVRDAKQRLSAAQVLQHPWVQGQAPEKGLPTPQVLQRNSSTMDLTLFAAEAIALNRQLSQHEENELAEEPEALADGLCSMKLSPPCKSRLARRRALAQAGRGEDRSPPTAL

SMILES: C=CC(=O)Nc1cc(-n2c(=O)ccc3cnc4ccc(-c5ccc(NS(C)(=O)=O)cc5)cc4c32)ccc1C [BMX-IN-1]
- anti-proliferation activity in comparison to QL-X-138 (cancer cell lines): weaker anti-proliferation activity

SMILES: CC(=O)C1=C(O)C=C2Oc3c(C(N)=O)c(O)cc(O)c3[C@]2(C)C1=O [Cercosporamide]
- GI50 (REC-1): > 10 µM
- GI50 (MEC-2): > 10 µM
- GI50 (MEC-1): > 10 µM
- GI50 (HEL; AML, 72 hours): > 10 µM
- GI50 (Hs 505.T): > 10 µM
- GI50 (TMD8; TMD8, DLBCL, 72 hours): > 10 µM
- GI50 (HCT-116; HCT-116, Colon, 72 hours): > 10 µM
- GI50 (K562; K562, CML, 72 hours): > 10 µM
- GI50 (U2932; U2932, DLBCL, 72 hours): > 10 µM
- GI50 (NALM6): > 10 µM
- GI50 (Ramos): > 10 µM
- GI50 (NB4): > 10 µM
- GI50 (OCI-AML3; OCI-AML3, AML, 72 hours): > 10 µM
- GI50 (RV-1; RV-1, Prostate, 72 hours): > 10 µM
- GI50 (U937): 3.9 µM
- GI50 (SKM-1): > 10 µM
- GI50 (HeLa; Cervical, 72 hours): > 10 µM
- GI50 (NOMO-1; NOMO-1, AML, 72 hours): > 10 µM
- effect on MNK phosphorylation (Ramos cells; 4 hours): did not affect
- effect on phosphorylation of eIF4E S209 (Ramos cells; at a concentration of 1 μM): suppressed
- GI50 (DU-145; DU-145, Prostate, 72 hours): > 10 µM

SMILES: C=CC(=O)N1CCC[C@@H](n2nc(-c3ccc(Oc4ccccc4)cc3)c3c(N)ncnc32)C1 [PCI-32765]
- GI50 (HEL; Homo sapiens, 72 h): 4 µM
- GI50 (TMD8; Homo sapiens, TMD8, 72 h): 0.002 µM
- GI50 (HCT-116; Homo sapiens, HCT-116, 72 h): > 10 µM
- GI50 (K562; Homo sapiens, K562, 72 h): > 10 µM
- GI50 (U2932; Homo sapiens, U2932, 72 h): > 10 µM
- GI50 (OCI-AML3; Homo sapiens, OCI-AML-3, 72 h): > 10 µM
- GI50 (RV-1; RV-1, 72 h): > 10 µM
- GI50 (HeLa; Homo sapiens, 72 h): > 10 µM
- GI50 (NOMO-1; Homo sapiens, NOMO-1, 72 h): > 10 µM
- effect on MNK phosphorylation (Ramos cells; 4 hours): did not affect
- effect on phosphorylation of PLCγ2 Y1217 (Ramos cells; 4 hours): strongly blocked
- GI50 (DU-145; Homo sapiens, DU-145, 72 h): > 10 µM

SMILES: Nc1ccc(-c2ccc3ncc4ccc(=O)n(-c5cccc(C(F)(F)F)c5)c4c3c2)cn1 [Torin2, 9-(6-aminopyridin-3-yl)-1-(3-(trifluoromethyl)phenyl)benzo[h][1,6]naphthyridin-2(1H)-one]
- IC50 (mTOR): 0.00025 µM
- activity against BTK (BTK): no apparent activity
- activity against MNK1 (MNK1): no apparent activity
